Experimental data published in ChEMBL document CHEMBL3853298, “Total synthesis and in vitro bioevaluation of clavaminols A, C, H & deacetyl clavaminol H as potential chemotherapeutic and antibiofilm agents” (Eur J Med Chem, 2016).
≈ marks a conversion by molar mass, not a printed value.

Columns and labels:
[1] = tested on: Candida albicans; test: Antifungal activity against Candida albicans MTCC 183 after 24 hrs by well diffusion method; type: functional; conditions: MTCC 183, 24 h
Procedure, shortened: (§1)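 Candida/Issatchenkia lawns (0.1 mL suspension) on Mueller-Hinton agar; 6.0 mm bored wells receive compound across a 250 to 0.48 per-well dose range, methanol as negative control. Plates kept 24 h at 30 °C. MIC is the lowest concentration producing a visible inhibition zone. Duplicate runs, mean values.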

[2] = tested on: Candida albicans; test: Antifungal activity against Candida albicans MTCC 3018 after 24 hrs by well diffusion method; type: functional; conditions: MTCC 3018, 24 h; procedure, shortened: as §1
[3] = Cytotoxicity against human DU145 cells assessed as cell growth inhibition by MTT assay; type: functional, cell-based; conditions: DU-145
[4] = tested on: Staphylococcus aureus; test: Antibacterial activity against Staphylococcus aureus MLS16 MTCC 2940 after 24 hrs by well diffusion method; type: functional; conditions: MLS16 MTCC 2940, 24 h
Procedure, shortened: (§2)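 Bacteria spread (0.1 mL suspension) on Mueller-Hinton agar; 6.0 mm wells loaded with compound over a 250 to 0.48 per-well dose range, methanol as negative control. Incubated 24 h at 37 °C. MIC taken as the lowest concentration still giving an inhibition zone. Duplicates, mean reported.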

[5] = tested on: Bacillus subtilis; test: Antibacterial activity against Bacillus subtilis MTCC 121 after 24 hrs by well diffusion method; type: functional; conditions: MTCC 121, 24 h; procedure, shortened: as §2
[6] = tested on: Candida albicans; test: Fungicidal activity against Candida albicans MTCC 4748 after 24 hrs; type: functional; conditions: MTCC 4748, 24 h
Procedure, shortened: (§3)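 Candida grown overnight in Mueller Hinton broth. Compound serially diluted in the same broth from 150 to 0 and inoculated to a final 1.5 × 10^8 CFU/mL (0.5 McFarland), then 24 h at 37 °C. Tube contents plated onto Mueller Hinton agar for 24 h at 37 °C. MFC is the lowest concentration killing the yeast. Duplicates.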

[7] = tested on: Candida parapsilosis; test: Fungicidal activity against Candida parapsilosis MTCC 1744 after 24 hrs; type: functional; conditions: Lodderomyces parapsilosis, MTCC 1744, 24 h
Procedure, shortened: (§4)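 Broth dilution in Mueller Hinton broth with serial compound concentrations from […]. Overnight Candida cultures added to a final 1.5 × 10^8 CFU/mL (0.5 McFarland). Incubated 24 h at 37 °C, then 10 µL of each tube plated on Mueller Hinton agar for 24 h at 37 °C. MFC taken as the lowest concentration that kills the strain. Run in duplicate.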

[8] = tested on: Nakaseomyces glabratus; test: Fungicidal activity against Candida glabrata MTCC 3019 after 24 hrs; type: functional; conditions: MTCC 3019, 24 h; procedure, shortened: as §3
[9] = tested on: Micrococcus luteus; test: Antibacterial activity against Micrococcus luteus MTCC 2470 after 24 hrs by well diffusion method; type: functional; conditions: MTCC 2470, 24 h; procedure, shortened: as §2
[10] = Antifungal activity against Candida glabrata MTCC 3019 after 24 hrs by well diffusion method; type: functional; conditions: Nakaseomyces glabratus; procedure, shortened: as §1
[11] = tested on: Raoultella planticola; test: Antibiofilm activity against Klebsiella planticola MTCC 530 incubated for 24 hrs under static condition by crystal violet staining-based assay; type: functional
Procedure, shortened: (§5)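 Strains grown overnight in tryptone soy broth with 0.5% glucose. Compound (250 to 0) mixed with inoculum at 5 × 10^5 CFU/mL in polystyrene microtiter plates. Non-adherent cells washed off with PBS; wells stained with 0.1% crystal violet, dye solubilised in 95% ethanol, absorbance read at 540 nm. IC50 for 50% biofilm inhibition taken from dose-response curves. Triplicates, mean ± S.D.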

[12] = tested on: Pichia sporocuriosa; test: Antifungal activity against Issatchenkia hanoiensis MTCC 4755 after 24 hrs by well diffusion method; type: functional; conditions: MTCC 4755, 24 h; procedure, shortened: as §1
[13] = tested on: Pseudomonas aeruginosa; test: Antibacterial activity against Pseudomonas aeruginosa MTCC 2453 after 24 hrs by well diffusion method; type: functional; conditions: MTCC 2453, 24 h; procedure, shortened: as §2
[14] = tested on: Micrococcus luteus; test: Bactericidal activity against Micrococcus luteus MTCC 2470 after 24 hrs; type: functional; conditions: MTCC 2470, 24 h
Procedure, shortened: (§6)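 Broth macrodilution in Mueller Hinton broth, compound serially diluted from 150 down to 0. Overnight bacterial culture added to a final 1.5 × 10^8 CFU/mL (0.5 McFarland), 24 h at 37 °C. Suspension then subcultured onto Mueller Hinton agar for 24 h at 37 °C. MBC is the lowest concentration killing the strain. Duplicates.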

[15] = tested on: Candida albicans; test: Antifungal activity against Candida albicans MTCC 4748 after 24 hrs by well diffusion method; type: functional; conditions: MTCC 4748, 24 h; procedure, shortened: as §1
[16] = tested on: [Candida] aaseri; test: Fungicidal activity against Candida aaseri MTCC 1962 after 24 hrs; type: functional; conditions: Yamadazyma aaseri, MTCC 1962, 24 h; procedure, shortened: as §3
[17] = tested on: Staphylococcus aureus; test: Antibiofilm activity against Staphylococcus aureus MLS16 MTCC 2940 incubated for 24 hrs under static condition by crystal violet staining-based assay; type: functional; procedure, shortened: as §5
[18] = tested on: Escherichia coli; test: Antibacterial activity against Escherichia coli MTCC 739 after 24 hrs by well diffusion method; type: functional; conditions: MTCC 739, 24 h; procedure, shortened: as §2
[19] = tested on: Pseudomonas aeruginosa; test: Bactericidal activity against Pseudomonas aeruginosa MTCC 2453 after 24 hrs; type: functional; conditions: MTCC 2453, 24 h; procedure, shortened: as §6
[20] = tested on: Pichia sporocuriosa; test: Fungicidal activity against Issatchenkia hanoiensis MTCC 4755 after 24 hrs; type: functional; conditions: MTCC 4755, 24 h; procedure, shortened: as §4
[21] = tested on: Staphylococcus aureus; test: Bactericidal activity against Staphylococcus aureus MLS16 MTCC 2940 after 24 hrs; type: functional; conditions: MLS16 MTCC 2940, 24 h; procedure, shortened: as §6
[22] = tested on: Candida albicans; test: Fungicidal activity against Candida albicans MTCC 183 after 24 hrs; type: functional; conditions: MTCC 183, 24 h; procedure, shortened: as §3
[23] = tested on: Pichia kudriavzevii; test: Fungicidal activity against Candida krusei MTCC 3020 after 24 hrs; type: functional; conditions: MTCC 3020, 24 h; procedure, shortened: as §4
[24] = tested on: Escherichia coli; test: Antibiofilm activity against Escherichia coli MTCC 739 incubated for 24 hrs under static condition by crystal violet staining-based assay; type: functional; procedure, shortened: as §5
[25] = tested on: Candida albicans; test: Fungicidal activity against Candida albicans MTCC 3017 after 24 hrs; type: functional; conditions: MTCC 3017, 24 h; procedure, shortened: as §3
[26] = tested on: Staphylococcus aureus; test: Bactericidal activity against Staphylococcus aureus MTCC 96 after 24 hrs; type: functional; conditions: MTCC 96, 24 h; procedure, shortened: as §6

MIC [1]: 15.6 µg/mL (≈ 71.8 µM) | MIC [2]: 15.6 µg/mL (≈ 71.8 µM) | MIC [4]: 3.9 µg/mL (≈ 17.9 µM) | MIC [5]: 3.9 µg/mL (≈ 17.9 µM) | MIC [9]: 3.9 µg/mL (≈ 17.9 µM) | MIC [10]: 15.6 µg/mL (≈ 71.8 µM) | MIC [12]: 15.6 µg/mL (≈ 71.8 µM) | MIC [13]: 7.8 µg/mL (≈ 35.9 µM) | MIC [15]: 15.6 µg/mL (≈ 71.8 µM) | IC50 [17]: 2.1 µg/mL (≈ 9.66 µM) | MIC [18]: 7.8 µg/mL (≈ 35.9 µM)
Compound: CCCCCCCCC[C@H](O)[C@H](N)CO
IC50 [3]: 34.1 µM | MFC [6]: 31.2 µg/mL (≈ 144 µM) | MFC [7]: 62.5 µg/mL (≈ 288 µM) | MFC [8]: 15.6 µg/mL (≈ 71.8 µM) | IC50 [11]: 9.2 µg/mL (≈ 42.3 µM) | MBC [14]: 7.8 µg/mL (≈ 35.9 µM) | MFC [16]: 31.2 µg/mL (≈ 144 µM) | MBC [19]: 15.6 µg/mL (≈ 71.8 µM) | MFC [20]: 31.2 µg/mL (≈ 144 µM) | MBC [21]: 7.8 µg/mL (≈ 35.9 µM) | MFC [22]: 15.6 µg/mL (≈ 71.8 µM) | MFC [23]: 15.6 µg/mL (≈ 71.8 µM) | INH [24]: 4.6 µg/mL | MFC [25]: 31.2 µg/mL (≈ 144 µM) | MBC [26]: 7.8 µg/mL (≈ 35.9 µM)
